Assay: Partition coefficient (logP)
Assay type: physicochemical
Details: octanol/water
How it was run: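 Shake-flask partitioning of the neutral amine species between 1-octanol and 0.1 N NaOH. Both phases were analysed by gas chromatography on 10% Apiezon L with 2% KOH on 80-100 mesh Chromosorb WAW. Observed log P was taken from the phase distribution.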

Going from CNC1C2CC[C@H]1c1ccccc12 (stereo in doubt; 11) to NC1C2CC[C@H]1c1ccccc12 (stereo in doubt; 19), the logP falls from 2.47 to 2.08.

Same assay, conditions: octanol/water; read-out: logP

CCN[C@@H]1CC2C[C@@H]1c1ccccc12 and CCN[C@H]1CC2C[C@@H]1c1ccccc12 are within 0.2 log units of each other in logP: 2.72 for the first, 2.62 for the second.

CCCN[C@@H]1CC2C[C@@H]1c1ccccc12 and CCCN[C@H]1CC2C[C@@H]1c1ccccc12 are within 0.2 log units of each other in logP: 3.3 for the first, 3.13 for the second.

CN[C@@H]1CC2CC[C@@H]1c1ccccc12 and CN[C@H]1CC2CC[C@@H]1c1ccccc12 are within 0.2 log units of each other in logP: 2.68 for the first, 2.59 for the second.

Going from N[C@@H]1CC2C[C@@H]1c1ccc(C(F)(F)F)cc12 to N[C@H]1CC2C[C@@H]1c1ccc(C(F)(F)F)cc12, the logP falls from 3.21 to 2.91.

CN[C@@H]1CC2C[C@@H]1c1ccccc12 and CN[C@H]1CC2C[C@@H]1c1ccccc12 are within 0.2 log units of each other in logP: 2.41 for the first, 2.32 for the second.

First: N[C@@H]1CC2O[C@@H]1c1ccccc12
Second: N[C@H]1CC2O[C@@H]1c1ccccc12
The logP of the first is higher: 0.75 for the first, 0.4 for the second.

N[C@H]1CC2C[C@@H]1c1ccccc12 and N[C@@H]1CC2C[C@@H]1c1ccccc12 are within 0.2 log units of each other in logP: 2 for the first, 2.09 for the second.

Going from CN[C@@H]1CC2O[C@@H]1c1ccccc12 to CN[C@H]1CC2O[C@@H]1c1ccccc12, the logP falls from 0.91 to 0.59.

N[C@H]1CC2CC[C@@H]1c1ccccc12 and N[C@@H]1CC2CCC1c1ccccc12 (some centres undefined) are within 0.2 log units of each other in logP: 2.29 for the first, 2.32 for the second.

Compared with N[C@@H]1CC2C[C@@H]1c1cc(C(F)(F)F)ccc12, N[C@H]1CC2C[C@@H]1c1cc(C(F)(F)F)ccc12 is lower in logP: 3.19 for the first, 2.85 for the second.

First: CNC1C2CC[C@H]1c1ccccc12 (stereo in doubt; 13)
Second: NC1C2CC[C@H]1c1ccccc12 (stereo in doubt; 17)
The logP of the first is higher: 2.37 for the first, 2.13 for the second.
